In ChEMBL document CHEMBL3244396, “Synthesis and antileukemic activity of 5-substituted 2,3-dihydro-6,7-bis(hydroxymethyl)-1H-pyrrolizine diesters” (J Med Chem, 1977):

Tests used:
L1210 [1] = assay: Antileukemic activity against mouse L1210 cells allografted in female BDF1 mouse assessed as host mean survival time at 200 mg/kg, ip administered daily for 9 days as Klucel suspension starting 24 hrs after tumor inoculation relative to control; assay type: functional; conditions: route intraperitoneal
Method in brief: (§1)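 L1210 leukemia given as an ascitic fluid cell inoculum, ip, to mice of the strain and sex in each line. Test material was given ip for nine daily doses starting 24 h after inoculation, in a Klucel (hydroxypropylcellulose) suspension. Read-out is mean survival time as %T/C versus controls, with >125 taken as significant.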

Mus musculus [2] = assay: Toxicity in female CDF1 mouse allografted with mouse P388 cells assessed as animal survival at 200 mg/kg, ip administered daily for 9 days as Klucel suspension starting 24 hrs after tumor inoculation; assay type: organism-based; set-up: dose 200 mg/kg, route intraperitoneal; conditions: in vivo
Method in brief: (§2)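 P-388 leukemia ascitic fluid inoculated ip. Compound given ip as a suspension in Klucel (hydroxypropylcellulose), once daily for nine doses beginning 24 h post-inoculation. Acute toxicity assessed as toxicity-day survivors per group. Survival was followed up to 30 days, with 30-day survival counted as "cure". Follows NCI screening protocols.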

L1210 [3] = assay: Antileukemic activity against mouse L1210 cells allografted in female BDF1 mouse assessed as change in body weight at 100 mg/kg, ip administered daily for 9 days as Klucel suspension starting 24 hrs after tumor inoculation; assay type: functional; conditions: route intraperitoneal
Method in brief: (§3)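 Ascitic fluid carrying L1210 cells was inoculated ip. Compound was given ip as a Klucel (hydroxypropylcellulose) suspension in nine daily doses, starting 24 h after inoculation. Body-weight difference (treated minus control) was recorded on day 5. Survival was scored as %T/C of mean survival time.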

P388 [4] = assay: Antitumor activity against mouse P388 cells allografted in female CDF1 mouse assessed as disease cures by measuring 30-days host survival at 100 mg/kg, ip administered daily for 9 days as Klucel suspension starting 24 hrs after tumor inoculation relative to control; assay type: functional; conditions: route intraperitoneal
Method in brief: (§4)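 P388 leukemia given as an ascitic fluid cell inoculum, ip, to mice of the strain and sex in each line. Nine daily ip doses were given in a Klucel (hydroxypropylcellulose) suspension, starting 24 h after inoculation. Read-out is median survival time as %T/C, with >125 taken as significant; a "cure" means 30-day survival.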

Mus musculus [5] = assay: Toxicity in female CDF1 mouse allografted with mouse P388 cells assessed as animal survival at 50 mg/kg, ip administered daily for 9 days as Klucel suspension starting 24 hrs after tumor inoculation; assay type: organism-based; set-up: dose 50 mg/kg, route intraperitoneal; conditions: in vivo; method in brief: as §2
P388 [6] = assay: Antitumor activity against mouse P388 cells allografted in female CDF1 mouse assessed as disease cures by measuring 30-days host survival at 200 mg/kg, ip administered daily for 9 days as Klucel suspension starting 24 hrs after tumor inoculation relative to control; assay type: functional; conditions: route intraperitoneal; method in brief: as §4
Mus musculus [7] = assay: Toxicity in female BDF1 mouse allografted with mouse L1210 cells assessed as animal survival at 200 mg/kg, ip administered daily for 9 days as Klucel suspension starting 24 hrs after tumor inoculation measured on fifth day; assay type: organism-based; set-up: dose 200 mg/kg, route intraperitoneal; conditions: in vivo
Method in brief: (§5)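 L1210 leukemia passaged as ascitic fluid and inoculated ip. Test agent given ip as a Klucel (hydroxypropylcellulose) suspension, nine daily doses starting 24 h after tumor inoculation. Acute toxicity read as toxicity-day survivors per group (out of 6), recorded on day 5. Animal weight difference T − C was also recorded. Follows NCI screening protocols.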

Mus musculus [8] = assay: Toxicity in female BDF1 mouse allografted with mouse L1210 cells assessed as animal survival at 50 mg/kg, ip administered daily for 9 days as Klucel suspension starting 24 hrs after tumor inoculation measured on fifth day; assay type: organism-based; set-up: dose 50 mg/kg, route intraperitoneal; conditions: in vivo; method in brief: as §5
Mus musculus [9] = assay: Toxicity in female CDF1 mouse allografted with mouse P388 cells assessed as animal survival at 100 mg/kg, ip administered daily for 9 days as Klucel suspension starting 24 hrs after tumor inoculation; assay type: organism-based; set-up: dose 100 mg/kg, route intraperitoneal; conditions: in vivo; method in brief: as §2
P388 [10] = assay: Antitumor activity against mouse P388 cells allografted in female BDF1 mouse assessed as change in body weight at 25 mg/kg, ip administered daily for 9 days as Klucel suspension starting 24 hrs after tumor inoculation; assay type: functional; conditions: route intraperitoneal
Method in brief: (§6)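 Ascitic fluid carrying P388 cells was inoculated ip. Compound was given ip in nine daily doses, starting 24 h after inoculation, in Klucel (hydroxypropylcellulose) suspension or in saline with Tween-80. Body-weight difference (treated minus control) was recorded on day 5. Survival was scored as %T/C of median survival time, and 30-day survival counted as cure.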

P388 [11] = assay: Antitumor activity against mouse P388 cells allografted in female BDF1 mouse assessed as disease cures by measuring 30-days host survival at 25 mg/kg, ip administered daily for 9 days as Klucel suspension starting 24 hrs after tumor inoculation relative to control; assay type: functional; conditions: route intraperitoneal; method in brief: as §4
P388 [12] = assay: Antitumor activity against mouse P388 cells allografted in female BDF1 mouse assessed as change in body weight at 12.5 mg/kg, ip administered daily for 9 days as Klucel suspension starting 24 hrs after tumor inoculation; assay type: functional; conditions: route intraperitoneal; method in brief: as §6
Mus musculus [13] = assay: Toxicity in female BDF1 mouse allografted with mouse L1210 cells assessed as animal survival at 100 mg/kg, ip administered daily for 9 days as Klucel suspension starting 24 hrs after tumor inoculation measured on fifth day; assay type: organism-based; set-up: dose 100 mg/kg, route intraperitoneal; conditions: in vivo
Method in brief: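 Female BDF1 mice bearing ip ascitic L1210 inoculum got nine daily ip doses in a Klucel suspension, starting 24 h after tumor inoculation. Toxicity was scored as toxicity-day survivors out of the group, recorded on the fifth day. Animal weight difference (T − C) was also tabulated.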

Mus musculus [14] = assay: Toxicity in female BDF1 mouse allografted with mouse P388 cells assessed as animal survival at 25 mg/kg, ip administered daily for 9 days as Klucel suspension starting 24 hrs after tumor inoculation; assay type: organism-based; set-up: dose 25 mg/kg, route intraperitoneal; conditions: in vivo; method in brief: as §2
P388 [15] = assay: Antitumor activity against mouse P388 cells allografted in female BDF1 mouse assessed as disease cures by measuring 30-days host survival at 12.5 mg/kg, ip administered daily for 9 days as Klucel suspension starting 24 hrs after tumor inoculation relative to control; assay type: functional; conditions: route intraperitoneal; method in brief: as §4
[16] = Cytotoxicity against human 9KB cells treated as ethanol solution; assay type: functional; conditions: read-out: ED50 (the source's name)
Method in brief: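 Compound applied as an ethanol solution; activity read out as ED50 under the general screening protocol.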

L1210 [17] = assay: Antileukemic activity against mouse L1210 cells allografted in female BDF1 mouse assessed as host mean survival time at 50 mg/kg, ip administered daily for 9 days as Klucel suspension starting 24 hrs after tumor inoculation relative to control; assay type: functional; conditions: route intraperitoneal; method in brief: as §1
L1210 [18] = assay: Antileukemic activity against mouse L1210 cells allografted in female BDF1 mouse assessed as host mean survival time at 100 mg/kg, ip administered daily for 9 days as Klucel suspension starting 24 hrs after tumor inoculation relative to control; assay type: functional; conditions: route intraperitoneal; method in brief: as §1
L1210 [19] = assay: Antileukemic activity against mouse L1210 cells allografted in female BDF1 mouse assessed as change in body weight at 200 mg/kg, ip administered daily for 9 days as Klucel suspension starting 24 hrs after tumor inoculation; assay type: functional; conditions: route intraperitoneal; method in brief: as §3
P388 [20] = assay: Antitumor activity against mouse P388 cells allografted in female CDF1 mouse assessed as change in body weight at 50 mg/kg, ip administered daily for 9 days as Klucel suspension starting 24 hrs after tumor inoculation; assay type: functional; conditions: route intraperitoneal; method in brief: as §6
P388 [21] = assay: Antitumor activity against mouse P388 cells allografted in female CDF1 mouse assessed as change in body weight at 100 mg/kg, ip administered daily for 9 days as Klucel suspension starting 24 hrs after tumor inoculation; assay type: functional; conditions: route intraperitoneal; method in brief: as §6
Mus musculus [22] = assay: Toxicity in female BDF1 mouse allografted with mouse P388 cells assessed as animal survival at 12.5 mg/kg, ip administered daily for 9 days as Klucel suspension starting 24 hrs after tumor inoculation; assay type: organism-based; set-up: dose 12.5 mg/kg, route intraperitoneal; conditions: in vivo; method in brief: as §2
P388 [23] = assay: Antitumor activity against mouse P388 cells allografted in female CDF1 mouse assessed as change in body weight at 200 mg/kg, ip administered daily for 9 days as Klucel suspension starting 24 hrs after tumor inoculation; assay type: functional; conditions: route intraperitoneal; method in brief: as §6
L1210 [24] = assay: Antileukemic activity against mouse L1210 cells allografted in female BDF1 mouse assessed as change in body weight at 50 mg/kg, ip administered daily for 9 days as Klucel suspension starting 24 hrs after tumor inoculation; assay type: functional; conditions: route intraperitoneal; method in brief: as §3
P388 [25] = assay: Antitumor activity against mouse P388 cells allografted in female CDF1 mouse assessed as disease cures by measuring 30-days host survival at 50 mg/kg, ip administered daily for 9 days as Klucel suspension starting 24 hrs after tumor inoculation relative to control; assay type: functional; conditions: route intraperitoneal; method in brief: as §4

## CC(=O)OCc1c(COC(C)=O)c(-c2ccc(Cl)c(Cl)c2)n2c1CCC2
L1210 [1]
  T/C: 100%
Mus musculus [2]
  Activity: Non-toxic
L1210 [3]
  Activity: -2.2 g
P388 [4]
  T/C: 122%
Mus musculus [5]
  Activity: Non-toxic
P388 [6]
  T/C: 127%
Mus musculus [7]
  Activity: Non-toxic
Mus musculus [8]
  Activity: Non-toxic
Mus musculus [9]
  Activity: Non-toxic
P388 [10]
  Activity: 1.2 g
P388 [11]
  T/C: 125%
P388 [12]
  Activity: 1.2 g
Mus musculus [13]
  Activity: Non-toxic
Mus musculus [14]
  Activity: Non-toxic
P388 [15]
  T/C: 114%
[16]
  EC50: > 100 µg/mL
L1210 [17]
  T/C: 100%
L1210 [18]
  T/C: 104%
L1210 [19]
  Activity: -3.3 g
P388 [20]
  Activity: -0.7 g
P388 [21]
  Activity: -1 g
Mus musculus [22]
  Activity: Non-toxic
P388 [23]
  Activity: -3 g
L1210 [24]
  Activity: -1.1 g
P388 [25]
  T/C: 141%
